Test results as given in ChEMBL document CHEMBL1255375, “Mutational events in cefotaximase extended-spectrum beta-lactamases of the CTX-M-1 cluster involved in ceftazidime resistance” (2008).
Converted amounts (≈) assume the structure as drawn.

How the values were obtained:
Escherichia coli [1] = assay: Antimicrobial activity against beta lactamase CTX-M-10 producing Escherichia coli GB20 by broth microdilution method; assay type: functional
Escherichia coli [2] = assay: Antimicrobial activity against Escherichia coli GB20 harboring P167S mutation in beta lactamase CTX-M-10 by broth microdilution method; assay type: functional
Escherichia coli [3] = assay: Antimicrobial activity against Escherichia coli GB20 harboring D240G mutation in beta lactamase CTX-M-10 by broth microdilution method; assay type: functional
Escherichia coli [4] = assay: Antimicrobial activity against Escherichia coli GB20 harboring V27A, Q38R mutations in beta lactamase CTX-3 by broth microdilution method; assay type: functional
Escherichia coli [5] = assay: Antimicrobial activity against Escherichia coli GB20 harboring V27A, Q38R, P167S mutation in beta lactamase CTX-M-3 by broth microdilution method; assay type: functional
Escherichia coli [6] = assay: Antimicrobial activity against Escherichia coli GB20 harboring V27A, Q38R, A77V, P167S mutation in beta lactamase CTX-M-3 by broth microdilution method; assay type: functional
Escherichia coli [7] = assay: Antimicrobial activity against Escherichia coli GB20 harboring V27A, Q38R, A77V, N114D, A140S, D288N mutations in beta lactamase CTX-M-1 by broth microdilution method; assay type: functional
Escherichia coli [8] = assay: Antimicrobial activity against Escherichia coli GB20 harboring V27A, Q38R, A77V, N114D, A140S, P167S, D288N mutations in beta lactamase CTX-M-1 by broth microdilution method; assay type: functional
Escherichia coli [9] = assay: Antimicrobial activity against Escherichia coli GB20 harboring V27A, Q38R, A77V, N114D, A140S, P167T, D288N mutations in beta lactamase CTX-M-1 by broth microdilution method; assay type: functional
Escherichia coli [10] = assay: Antimicrobial activity against Escherichia coli MI1443 harboring V27A, Q38R, D240G mutations in beta lactamase CTX-M-15 by broth microdilution method; assay type: functional
Escherichia coli [11] = assay: Antimicrobial activity against Escherichia coli MI1443 harboring V27A, Q38R, A77V, N114D, A140S, D240G, D288N mutations in beta lactamase CTX-M-32 by broth microdilution method; assay type: functional
Escherichia coli [12] = assay: Antimicrobial activity against Escherichia coli MI1443 harboring A77V mutation in beta lactamase CTX-M-10 by E-test; assay type: functional
How it was run: (§1)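 MICs by E-test. Host is E. coli MI1443 carrying an artificial blaCTX-M derivative made by PCR and cloned into pBGS18- (EcoRI/PstI). Transformants were selected on kanamycin 50 µg/ml and the mutation was confirmed by sequencing. Agents tested: cefotaxime, ceftazidime, cefepime, cefuroxime and amoxicillin-clavulanate.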

Escherichia coli [13] = assay: Antimicrobial activity against Escherichia coli MI1443 harboring A77V and P167S mutations in beta lactamase CTX-M-10 by E-test; assay type: functional
How it was run: (§2)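 E-test MICs on E. coli MI1443 carrying artificial blaCTX-M derivatives. Each gene was cloned into pBGS18– at EcoRI/PstI, transformed into MI1443, selected with kanamycin 50 µg/ml, and sequenced to confirm the mutation. Agents: cefotaxime, ceftazidime, cefepime, cefuroxime, amoxicillin-clavulanate.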

Escherichia coli [14] = assay: Antimicrobial activity against Escherichia coli MI1443 harboring A77V and D240G mutations in beta lactamase CTX-M-10 by E-test; assay type: functional; how it was run: as §2
Escherichia coli [15] = assay: Antimicrobial activity against Escherichia coli MI1443 harboring N106S mutation in beta lactamase CTX-M-10 by E-test; assay type: functional; how it was run: as §2
Escherichia coli [16] = assay: Antimicrobial activity against Escherichia coli MI1443 harboring N106S and P167S mutations in beta lactamase CTX-M-10 by E-test; assay type: functional; how it was run: as §2
Escherichia coli [17] = assay: Antimicrobial activity against Escherichia coli MI1443 harboring N106S and D240G mutations in beta lactamase CTX-M-10 by E-test; assay type: functional; how it was run: as §2
Escherichia coli [18] = assay: Antimicrobial activity against Escherichia coli MI1443 harboring P167S and D240G mutations in beta lactamase CTX-M-10 by E-test; assay type: functional; how it was run: as §1
Escherichia coli [19] = assay: Antimicrobial activity against Escherichia coli MI1443 harboring V27A and Q38R mutations in beta lactamase CTX-M-10 by E-test; assay type: functional; how it was run: as §2
Escherichia coli [20] = assay: Antimicrobial activity against Escherichia coli MI1443 harboring V27A, Q38R, A77V mutations in beta lactamase CTX-M-3 by E-test; assay type: functional; how it was run: as §1
Escherichia coli [21] = assay: Antimicrobial activity against Escherichia coli MI1443 harboring V27A, Q38R, A77V and D240G mutations in beta lactamase CTX-M-3 by E-test; assay type: functional; how it was run: as §2
Escherichia coli [22] = assay: Antimicrobial activity against Escherichia coli MI1443 harboring V27A, Q38R, N106S mutations in beta lactamase CTX-M-3 by E-test; assay type: functional; how it was run: as §1
Escherichia coli [23] = assay: Antimicrobial activity against Escherichia coli MI1443 harboring V27A, Q38R, N106S and P167S mutations in beta lactamase CTX-M-3 by E-test; assay type: functional; how it was run: as §1
Escherichia coli [24] = assay: Antimicrobial activity against Escherichia coli MI1443 harboring V27A, Q38R, N106S and D240G mutations in beta lactamase CTX-M-3 by E-test; assay type: functional; how it was run: as §2
Escherichia coli [25] = assay: Antimicrobial activity against Escherichia coli MI1443 harboring V27A, Q38R, P167S and D240G mutations in beta lactamase CTX-M-3 by E-test; assay type: functional; how it was run: as §1
Escherichia coli [26] = assay: Antimicrobial activity against beta lactamase CTX-M-10 producing Escherichia coli MI1443 by broth microdilution

Structure (SMILES): CC(C)(O/N=C(\C(=O)N[C@@H]1C(=O)N2C(C(=O)[O-])=C(C[n+]3ccccc3)CS[C@H]12)c1csc(N)n1)C(=O)O [CEFTAZIDIME]
- MIC (Escherichia coli [1]): 1 µg/mL (≈ 1.83 µM)
- MIC (Escherichia coli [2]): 32 µg/mL (≈ 58.5 µM)
- MIC (Escherichia coli [3]): 16 µg/mL (≈ 29.3 µM)
- MIC (Escherichia coli [4]): 1 µg/mL (≈ 1.83 µM)
- MIC (Escherichia coli [5]): 32 µg/mL (≈ 58.5 µM)
- MIC (Escherichia coli [6]): 32 µg/mL (≈ 58.5 µM)
- MIC (Escherichia coli [7]): 4 µg/mL (≈ 7.32 µM)
- MIC (Escherichia coli [8]): 256 µg/mL (≈ 468 µM)
- MIC (Escherichia coli [9]): 256 µg/mL (≈ 468 µM)
- MIC (Escherichia coli [10]): 2 µg/mL (≈ 3.66 µM)
- MIC (Escherichia coli [11]): 2 µg/mL (≈ 3.66 µM)
- MIC (Escherichia coli [12]): 8 µg/mL (≈ 14.6 µM)
- MIC (Escherichia coli [13]): 64 µg/mL (≈ 117 µM)
- MIC (Escherichia coli [14]): 8 µg/mL (≈ 14.6 µM)
- MIC (Escherichia coli [15]): 0.5 µg/mL (≈ 0.915 µM)
- MIC (Escherichia coli [16]): 16 µg/mL (≈ 29.3 µM)
- MIC (Escherichia coli [17]): 2 µg/mL (≈ 3.66 µM)
- MIC (Escherichia coli [18]): 4 µg/mL (≈ 7.32 µM)
- MIC (Escherichia coli [19]): 1 µg/mL (≈ 1.83 µM)
- MIC (Escherichia coli [20]): 1 µg/mL (≈ 1.83 µM)
- MIC (Escherichia coli [21]): 2 µg/mL (≈ 3.66 µM)
- MIC (Escherichia coli [22]): 0.5 µg/mL (≈ 0.915 µM)
- MIC (Escherichia coli [23]): 32 µg/mL (≈ 58.5 µM)
- MIC (Escherichia coli [24]): 2 µg/mL (≈ 3.66 µM)
- MIC (Escherichia coli [25]): 8 µg/mL (≈ 14.6 µM)
- MIC (Escherichia coli [26]): 1 µg/mL (≈ 1.83 µM)

Structure (SMILES): CO/N=C(\C(=O)N[C@@H]1C(=O)N2C(C(=O)[O-])=C(C[N+]3(C)CCCC3)CS[C@H]12)c1csc(N)n1 [CEFEPIME]
- MIC (Escherichia coli [1]): 32 µg/mL (≈ 66.6 µM)
- MIC (Escherichia coli [2]): 1 µg/mL (≈ 2.08 µM)
- MIC (Escherichia coli [3]): 4 µg/mL (≈ 8.32 µM)
- MIC (Escherichia coli [4]): 32 µg/mL (≈ 66.6 µM)
- MIC (Escherichia coli [5]): 0.5 µg/mL (≈ 1.04 µM)
- MIC (Escherichia coli [6]): 0.25 µg/mL (≈ 0.52 µM)
- MIC (Escherichia coli [7]): 128 µg/mL (≈ 266 µM)
- MIC (Escherichia coli [8]): 4 µg/mL (≈ 8.32 µM)
- MIC (Escherichia coli [9]): 4 µg/mL (≈ 8.32 µM)
- MIC (Escherichia coli [10]): 1 µg/mL (≈ 2.08 µM)
- MIC (Escherichia coli [11]): 4 µg/mL (≈ 8.32 µM)
- MIC (Escherichia coli [12]): 128 µg/mL (≈ 266 µM)
- MIC (Escherichia coli [13]): 1 µg/mL (≈ 2.08 µM)
- MIC (Escherichia coli [14]): 32 µg/mL (≈ 66.6 µM)
- MIC (Escherichia coli [15]): 1 µg/mL (≈ 2.08 µM)
- MIC (Escherichia coli [16]): 1 µg/mL (≈ 2.08 µM)
- MIC (Escherichia coli [17]): 4 µg/mL (≈ 8.32 µM)
- MIC (Escherichia coli [18]): < 0.25 µg/mL
- MIC (Escherichia coli [19]): 32 µg/mL (≈ 66.6 µM)
- MIC (Escherichia coli [20]): 1.5 µg/mL (≈ 3.12 µM)
- MIC (Escherichia coli [21]): 4 µg/mL (≈ 8.32 µM)
- MIC (Escherichia coli [22]): 1.5 µg/mL (≈ 3.12 µM)
- MIC (Escherichia coli [23]): 1.5 µg/mL (≈ 3.12 µM)
- MIC (Escherichia coli [24]): 8 µg/mL (≈ 16.6 µM)
- MIC (Escherichia coli [25]): 0.5 µg/mL (≈ 1.04 µM)
- MIC (Escherichia coli [26]): 32 µg/mL (≈ 66.6 µM)

Structure (SMILES): CO/N=C(\C(=O)N[C@@H]1C(=O)N2C(C(=O)O)=C(COC(C)=O)CS[C@H]12)c1csc(N)n1 [CEFOTAXIME]
- MIC (Escherichia coli [1]): 256 µg/mL (≈ 562 µM)
- MIC (Escherichia coli [2]): 1 µg/mL (≈ 2.2 µM)
- MIC (Escherichia coli [3]): ≥ 256 µg/mL
- MIC (Escherichia coli [4]): 256 µg/mL (≈ 562 µM)
- MIC (Escherichia coli [5]): 1 µg/mL (≈ 2.2 µM)
- MIC (Escherichia coli [6]): 4 µg/mL (≈ 8.78 µM)
- MIC (Escherichia coli [7]): ≥ 256 µg/mL
- MIC (Escherichia coli [8]): 16 µg/mL (≈ 35.1 µM)
- MIC (Escherichia coli [9]): 16 µg/mL (≈ 35.1 µM)
- MIC (Escherichia coli [10]): 128 µg/mL (≈ 281 µM)
- MIC (Escherichia coli [11]): 256 µg/mL (≈ 562 µM)
- MIC (Escherichia coli [12]): ≥ 256 µg/mL
- MIC (Escherichia coli [13]): 4 µg/mL (≈ 8.78 µM)
- MIC (Escherichia coli [14]): ≥ 256 µg/mL
- MIC (Escherichia coli [15]): 2 µg/mL (≈ 4.39 µM)
- MIC (Escherichia coli [16]): 2 µg/mL (≈ 4.39 µM)
- MIC (Escherichia coli [17]): 64 µg/mL (≈ 141 µM)
- MIC (Escherichia coli [18]): 4 µg/mL (≈ 8.78 µM)
- MIC (Escherichia coli [19]): 256 µg/mL (≈ 562 µM)
- MIC (Escherichia coli [20]): 128 µg/mL (≈ 281 µM)
- MIC (Escherichia coli [21]): ≥ 256 µg/mL
- MIC (Escherichia coli [22]): 3 µg/mL (≈ 6.59 µM)
- MIC (Escherichia coli [23]): 3 µg/mL (≈ 6.59 µM)
- MIC (Escherichia coli [24]): ≥ 256 µg/mL
- MIC (Escherichia coli [25]): 1.5 µg/mL (≈ 3.29 µM)
- MIC (Escherichia coli [26]): 256 µg/mL (≈ 562 µM)

Structure (SMILES): CO/N=C(\C(=O)N[C@@H]1C(=O)N2C(C(=O)O)=C(COC(N)=O)CS[C@H]12)c1ccco1 [CEFUROXIME]
- MIC (Escherichia coli [1]): ≥ 256 µg/mL
- MIC (Escherichia coli [2]): 32 µg/mL (≈ 75.4 µM)
- MIC (Escherichia coli [5]): 128 µg/mL (≈ 302 µM)
- MIC (Escherichia coli [6]): 64 µg/mL (≈ 151 µM)
- MIC (Escherichia coli [13]): 64 µg/mL (≈ 151 µM)
- MIC (Escherichia coli [26]): ≥ 256 µg/mL
